# Laboratory results taken from ChEMBL document CHEMBL4689842, “EUbOPEN Chemogenomics Library wave 1” (2021).
# Experiments:
# Format in all cases: toxicity, cell-based
# [1] = tested on: HEK-293T; experiment: Incucyte cell viability with HEK293T; settings: human, 10 µM, compound concentration 10 uM; also: filed as whole numbers so only -1 and 0 and 1 occur
# [2] = tested on: U2OS; experiment: Multiplex assay against U2OS; settings: human
# Outline: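 Values for tubulin, mitochondrial-mass and membrane-permeability phenotypes are per cents of cells with healthy nuclei. These cells were identified by CellPathfinder machine-learning gating of live cells that had been stained at seeding with Hoechst33342, BioTracker Green Microtubule Cytoskeleton Dye, MitoTracker Red and Annexin V Alexa Fluor 680 and imaged on a CQ1 microscope at 37°C and 5% CO2 after compound addition. The gating first set Hoechst high-intensity objects apart from normal cells, then split normal cells into healthy, pyknosed or fragmented nuclei, and pyknosed cells into mitotic or apoptotic.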
# [3] = tested on: U2OS; experiment: Incucyte cell viability with U2OS; settings: human, 10 µM, compound concentration 10 uM; also: filed as whole numbers so only -1 and 0 and 1 occur
# [4] = 6 h, replicate number 1, timepoint 6 hours
# [5] = 12 h, replicate number 1, timepoint 12 hours
# [6] = 18 h, replicate number 1, timepoint 18 hours
# [7] = 24 h, replicate number 1, timepoint 24 hours
# [8] = 12 h, 1 µM, compound concentration 1 uM, replicate 1
# [9] = 12 h, 1 µM, compound concentration 1 uM, replicate 2
# [10] = 12 h, 10 µM, compound concentration 10 uM, replicate 1
# [11] = 12 h, 10 µM, compound concentration 10 uM, replicate 2
# [12] = 24 h, 1 µM, compound concentration 1 uM, replicate 1
# [13] = 24 h, 1 µM, compound concentration 1 uM, replicate 2
# [14] = 24 h, 10 µM, compound concentration 10 uM, replicate 1
# [15] = 24 h, 10 µM, compound concentration 10 uM, replicate 2
# [16] = 48 h, 1 µM, compound concentration 1 uM, replicate 1
# [17] = 48 h, 1 µM, compound concentration 1 uM, replicate 2
# [18] = 48 h, 10 µM, compound concentration 10 uM, replicate 1
# [19] = 48 h, 10 µM, compound concentration 10 uM, replicate 2
smiles,measurement,setting,value
N#Cc1cccc(C(=O)Nc2cc(-c3ccccc3)nn2-c2ccccc2)c1,Growth Rate,"[1]; 0 h, replicate number 1, timepoint 0 hours",0
same,Growth Rate,[1]; [4],0
same,Growth Rate,[1]; [5],0
same,Growth Rate,[1]; [6],0
same,Growth Rate,[1]; [7],0
same,Population Apoptotic (%),[2]; [8],33%
same,Population Fragmented Nuclei (%),[2]; [8],14%
same,Population Healthy Nuclei (%),[2]; [8],73%
same,Population Hoechst High Intensity Objects (%),[2]; [8],9%
same,Population Membrane Permeable-Phenotype (%),[2]; [8],2%
same,Population Mitotic Cells (%),[2]; [8],66%
same,Population Normal (%),[2]; [8],90%
same,Population Pyknosed Nuclei (%),[2]; [8],12%
same,Population Tubulin-Different-Phenotype (%),[2]; [8],13%
same,Total Cell Count,[2]; [8],109
same,Population Apoptotic (%),[2]; [9],16%
same,Population Fragmented Nuclei (%),[2]; [9],5%
same,Population Healthy Nuclei (%),[2]; [9],84%
same,Population Hoechst High Intensity Objects (%),[2]; [9],3%
same,Population Membrane Permeable-Phenotype (%),[2]; [9],6%
same,Population Mitochondria Different-Phenotype (%),[2]; [9],8%
same,Population Mitotic Cells (%),[2]; [9],83%
same,Population Normal (%),[2]; [9],96%
same,Population Pyknosed Nuclei (%),[2]; [9],10%
same,Population Tubulin-Different-Phenotype (%),[2]; [9],16%
same,Total Cell Count,[2]; [9],59
same,Population Apoptotic (%),[2]; [10],50%
same,Population Fragmented Nuclei (%),[2]; [10],14%
same,Population Healthy Nuclei (%),[2]; [10],69%
same,Population Hoechst High Intensity Objects (%),[2]; [10],6%
same,Population Membrane Permeable-Phenotype (%),[2]; [10],22%
same,Population Mitochondria Different-Phenotype (%),[2]; [10],86%
same,Population Mitotic Cells (%),[2]; [10],50%
same,Population Normal (%),[2]; [10],93%
same,Population Pyknosed Nuclei (%),[2]; [10],15%
same,Population Tubulin-Different-Phenotype (%),[2]; [10],100%
same,Total Cell Count,[2]; [10],121
same,Population Apoptotic (%),[2]; [11],45%
same,Population Fragmented Nuclei (%),[2]; [11],9%
same,Population Healthy Nuclei (%),[2]; [11],60%
same,Population Hoechst High Intensity Objects (%),[2]; [11],9%
same,Population Membrane Permeable-Phenotype (%),[2]; [11],15%
same,Population Mitochondria Different-Phenotype (%),[2]; [11],84%
same,Population Mitotic Cells (%),[2]; [11],55%
same,Population Normal (%),[2]; [11],90%
same,Population Pyknosed Nuclei (%),[2]; [11],30%
same,Population Tubulin-Different-Phenotype (%),[2]; [11],97%
same,Total Cell Count,[2]; [11],72
same,Population Apoptotic (%),[2]; [12],23%
same,Population Fragmented Nuclei (%),[2]; [12],13%
same,Population Healthy Nuclei (%),[2]; [12],76%
same,Population Hoechst High Intensity Objects (%),[2]; [12],11%
same,Population Mitochondria Different-Phenotype (%),[2]; [12],5%
same,Population Mitotic Cells (%),[2]; [12],76%
same,Population Normal (%),[2]; [12],88%
same,Population Tubulin-Different-Phenotype (%),[2]; [12],3%
same,Total Cell Count,[2]; [12],137
same,Population Apoptotic (%),[2]; [13],14%
same,Population Fragmented Nuclei (%),[2]; [13],3%
same,Population Healthy Nuclei (%),[2]; [13],86%
same,Population Hoechst High Intensity Objects (%),[2]; [13],4%
same,Population Membrane Permeable-Phenotype (%),[2]; [13],1%
same,Population Mitochondria Different-Phenotype (%),[2]; [13],8%
same,Population Mitotic Cells (%),[2]; [13],85%
same,Population Normal (%),[2]; [13],95%
same,Population Pyknosed Nuclei (%),[2]; [13],10%
same,Population Tubulin-Different-Phenotype (%),[2]; [13],7%
same,Total Cell Count,[2]; [13],68
same,Population Apoptotic (%),[2]; [14],35%
same,Population Fragmented Nuclei (%),[2]; [14],19%
same,Population Healthy Nuclei (%),[2]; [14],55%
same,Population Hoechst High Intensity Objects (%),[2]; [14],8%
same,Population Membrane Permeable-Phenotype (%),[2]; [14],33%
same,Population Mitochondria Different-Phenotype (%),[2]; [14],78%
same,Population Mitotic Cells (%),[2]; [14],64%
same,Population Normal (%),[2]; [14],91%
same,Population Pyknosed Nuclei (%),[2]; [14],25%
same,Population Tubulin-Different-Phenotype (%),[2]; [14],98%
same,Total Cell Count,[2]; [14],119
same,Population Apoptotic (%),[2]; [15],42%
same,Population Fragmented Nuclei (%),[2]; [15],9%
same,Population Healthy Nuclei (%),[2]; [15],67%
same,Population Hoechst High Intensity Objects (%),[2]; [15],6%
same,Population Membrane Permeable-Phenotype (%),[2]; [15],30%
same,Population Mitochondria Different-Phenotype (%),[2]; [15],71%
same,Population Mitotic Cells (%),[2]; [15],57%
same,Population Normal (%),[2]; [15],93%
same,Population Pyknosed Nuclei (%),[2]; [15],22%
same,Population Tubulin-Different-Phenotype (%),[2]; [15],95%
same,Total Cell Count,[2]; [15],66
same,Population Apoptotic (%),[2]; [16],38%
same,Population Fragmented Nuclei (%),[2]; [16],10%
same,Population Healthy Nuclei (%),[2]; [16],82%
same,Population Hoechst High Intensity Objects (%),[2]; [16],5%
same,Population Membrane Permeable-Phenotype (%),[2]; [16],2%
same,Population Mitochondria Different-Phenotype (%),[2]; [16],2%
same,Population Mitotic Cells (%),[2]; [16],61%
same,Population Normal (%),[2]; [16],94%
same,Population Pyknosed Nuclei (%),[2]; [16],7%
same,Population Tubulin-Different-Phenotype (%),[2]; [16],4%
same,Total Cell Count,[2]; [16],190
same,Population Apoptotic (%),[2]; [17],20%
same,Population Fragmented Nuclei (%),[2]; [17],3%
same,Population Healthy Nuclei (%),[2]; [17],86%
same,Population Hoechst High Intensity Objects (%),[2]; [17],4%
same,Population Membrane Permeable-Phenotype (%),[2]; [17],4%
same,Population Mitochondria Different-Phenotype (%),[2]; [17],13%
same,Population Mitotic Cells (%),[2]; [17],80%
same,Population Normal (%),[2]; [17],95%
same,Population Pyknosed Nuclei (%),[2]; [17],10%
same,Population Tubulin-Different-Phenotype (%),[2]; [17],9%
same,Total Cell Count,[2]; [17],98
same,Population Apoptotic (%),[2]; [18],59%
same,Population Fragmented Nuclei (%),[2]; [18],17%
same,Population Healthy Nuclei (%),[2]; [18],58%
same,Population Hoechst High Intensity Objects (%),[2]; [18],10%
same,Population Membrane Permeable-Phenotype (%),[2]; [18],32%
same,Population Mitochondria Different-Phenotype (%),[2]; [18],67%
same,Population Mitotic Cells (%),[2]; [18],40%
same,Population Normal (%),[2]; [18],89%
same,Population Pyknosed Nuclei (%),[2]; [18],24%
same,Population Tubulin-Different-Phenotype (%),[2]; [18],100%
same,Total Cell Count,[2]; [18],123
same,Population Apoptotic (%),[2]; [19],55%
same,Population Fragmented Nuclei (%),[2]; [19],13%
same,Population Healthy Nuclei (%),[2]; [19],60%
same,Population Hoechst High Intensity Objects (%),[2]; [19],11%
same,Population Membrane Permeable-Phenotype (%),[2]; [19],52%
same,Population Mitochondria Different-Phenotype (%),[2]; [19],42%
same,Population Mitotic Cells (%),[2]; [19],44%
same,Population Normal (%),[2]; [19],88%
same,Population Pyknosed Nuclei (%),[2]; [19],26%
same,Population Tubulin-Different-Phenotype (%),[2]; [19],97%
same,Total Cell Count,[2]; [19],78
same,Growth Rate,"[3]; 0 h, replicate number 2, timepoint 0 hours",0
same,Growth Rate,[3]; [4],0
same,Growth Rate,[3]; [5],0
same,Growth Rate,"[3]; 12 h, replicate number 2, timepoint 12 hours",1
same,Growth Rate,[3]; [6],0
same,Growth Rate,[3]; [7],0
